Published values collected from several papers.
FABP4: Fatty acid-binding protein, adipocyte (FABP4, Homo sapiens, UniProt P15090)
Sialidase-2: Sialidase-2 (Homo sapiens, UniProt Q9Y3R4)
ACHE: Acetylcholinesterase (ACHE, Homo sapiens, UniProt P22303)
DPP4: Dipeptidyl peptidase 4 (DPP4, Homo sapiens, UniProt P27487)

| SMILES | target | effect on | action | technique | pH | IC50 |
| --- | --- | --- | --- | --- | --- | --- |
| O=C(O)C(F)(F)C(F)(F)C(F)(F)C(F)(F)C(F)(F)C(F)(F)C(F)(F)F | FABP4 | ligand displacement |  | fluorescence | pH 7.5 | 4.67 µM |
| CCCCCCN[C@H]1[C@H]([C@H](O)[C@H](O)CO)OC(C(=O)O)=C[C@@H]1O | Sialidase-2 | enzyme activity | inhibitor |  |  | 16 µM |
| CC(C)(C)c1cccc(C=Nc2ccc(SCc3cc(=O)c(O)co3)cc2)c1 | ACHE | enzyme activity | inhibitor | Ellman |  | 6.45 µM |
| CC(C)Cc1cn([C@H]2[C@H]([C@H](O)[C@H](O)CO)OC(C(=O)O)=C[C@@H]2O)nn1 | Sialidase-2 | enzyme activity | inhibitor |  |  | 1.4 µM |
| COC(=O)[C@@H](NC(=O)COc1c(NC(C)=O)cc(-c2nc3ccccc3s2)cc1OC)C(C)C | ACHE | enzyme activity | inhibitor | Ellman |  | > 264 µM |
| C1CO1.C=O.CC(C)(C)CC(C)(C)c1ccc(O)cc1 | Mitogen-activated protein kinase 3 (MAPK3, Homo sapiens, UniProt P27361) | enzyme activity | inhibitor | ADP detection |  | 91.9 µM |
| CCOC(=O)c1ccc(OC(=O)CCCCCN=C(N)N)cc1 | Tryptase beta-2 (TPSB2, Homo sapiens, UniProt P20231) | enzyme activity | inhibitor |  |  | 0.00428 µM |
| O=C(O)C1=C[C@H](O)[C@@H](NCc2ccc(-c3ccccc3)cc2)[C@H]([C@H](O)[C@H](O)CO)O1 | Sialidase-2 | enzyme activity | inhibitor |  |  | 230 µM |
| CC(=O)c1c(C)c2cnc(Nc3ccc(C4CCN(CCS(C)(=O)=O)CC4)cn3)nc2n(C2CCCC2)c1=O | Cyclin-dependent kinase 9 (CDK9, Homo sapiens, UniProt P50750) | enzyme activity | inhibitor | mobility shift |  | > 0.75 µM |
| CCc1ccc(C=Nc2ccc(SCc3cc(=O)c(O)co3)cc2)cc1 | ACHE | enzyme activity | inhibitor | Ellman |  | 8.46 µM |
| CC(C)(C)CC(=O)N[C@H]1[C@H]([C@H](O)[C@H](O)CO)OC(C(=O)O)=C[C@@H]1O | Sialidase-2 | enzyme activity | inhibitor |  |  | 80 µM |
| NC(=O)CC[C@H](NC(=O)[C@@H]1CCCN1C(=O)[C@H](CCC(N)=O)NC(=O)[C@@H]1CCCN1C(=O)[C@@H](N)Cc1ccc(O)cc1)C(=O)O | DPP4 | enzyme activity | inhibitor | absorbance | pH 8 | 23.9 µM |
| COC(=O)CNC(=O)COc1c(NC(C)=O)cc(-c2nc3ccccc3s2)cc1OC | ACHE | enzyme activity | inhibitor | Ellman |  | > 289 µM |
| O=C(O)C(F)(F)C(F)(F)C(F)(F)F | FABP4 | ligand displacement |  | fluorescence | pH 7.5 | 2840 µM |
| COc1c2c(cc3c1-c1c(cc4c(c1OC)OCO4)C[C@H](C)[C@H](C)C3)OCO2 | DPP4 | enzyme activity | inhibitor | fluorescence |  | > 100 µM |
| Cn1cc2cc(C(F)(F)c3nnc4ccc(-c5cnn(C6CC6)c5)nn34)c(F)cc2n1 | Proto-oncogene tyrosine-protein kinase Src (SRC, Homo sapiens, UniProt P12931) | enzyme activity | inhibitor | ADP detection |  | > 1 µM |
| O=C(O)C(F)(F)C(F)(F)C(F)(F)C(F)(F)C(F)(F)C(F)(F)C(F)(F)C(F)(F)C(F)(F)F | FABP4 | ligand displacement |  | fluorescence | pH 7.5 | 3.54 µM |
| O=c1cc(CSc2ccc(N=Cc3ccccc3Br)cc2)occ1O | ACHE | enzyme activity | inhibitor | Ellman |  | 1.34 µM |
| COc1cc(-c2nc3ccccc3s2)cc(NC(C)=O)c1OCC(=O)N[C@@H](CC(C)C)C(=O)O | ACHE | enzyme activity | inhibitor | Ellman |  | > 264 µM |
| COc1cccc(C=Nc2ccc(SCc3cc(=O)c(O)co3)cc2)c1 | ACHE | enzyme activity | inhibitor | Ellman |  | 19.9 µM |
| CCCCCc1cn([C@H]2[C@H]([C@H](O)[C@H](O)CO)OC(C(=O)O)=C[C@@H]2O)nn1 | Sialidase-2 | enzyme activity | inhibitor |  |  | > 500 µM |
| Cc1cccc(C=Nc2ccc(SCc3cc(=O)c(O)co3)cc2)c1 | ACHE | enzyme activity | inhibitor | Ellman |  | 5.66 µM |
| O=C(O)C1=C[C@H](O)[C@@H](n2cc(-c3ccc(-c4ccccc4)cc3)nn2)[C@H]([C@H](O)[C@H](O)CO)O1 | Sialidase-2 | enzyme activity | inhibitor |  |  | 270 µM |
| O=c1cc(CSc2ccc(N=Cc3ccc(F)cc3)cc2)occ1O | ACHE | enzyme activity | inhibitor | Ellman |  | 1.44 µM |
| CN(C(=O)CC(C)(C)C)[C@H]1[C@H]([C@H](O)[C@H](O)CO)OC(C(=O)O)=C[C@@H]1O | Sialidase-2 | enzyme activity | inhibitor |  |  | 50 µM |
| CC(C)(C)c1ccc(C=Nc2ccc(SCc3cc(=O)c(O)co3)cc2)cc1 | ACHE | enzyme activity | inhibitor | Ellman |  | 17.4 µM |
| O=C(O)C(F)(F)C(F)(F)C(F)(F)C(F)(F)C(F)(F)C(F)(F)C(F)(F)C(F)(F)C(F)(F)C(F)(F)F | FABP4 | ligand displacement |  | fluorescence | pH 7.5 | 2.92 µM |
| O=c1cc(CSc2ccc(N=Cc3ccccc3C(F)(F)F)cc2)occ1O | ACHE | enzyme activity | inhibitor | Ellman |  | 8.05 µM |
| CCCCCC(=O)N[C@H]1[C@H]([C@H](O)[C@H](O)CO)OC(C(=O)O)=C[C@@H]1O | Sialidase-2 | enzyme activity | inhibitor |  |  | 8 µM |
